This sample holds only a part of the variants without activity.
B1: tRNA (parent)
chain: GUUCCGUUGGCGUAAUGGUAACGCGUCUCCCUCCUAAGGAGAAGACUGCGGGUUCGAGUCCCGUACGGAACG

Variants of: B1
Assay: yeast fitness relative to wild type (ratio to wild type); higher = fitter; tRNA-Arg(CCU), competitive growth, 37 C, YPD
Summary of the method: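 A pool of Saccharomyces cerevisiae strains, each with a tRNA-Arg(CCU) gene variant at the native genomic locus, was competed in YPD at 37°C for 24 hours across six parallel replicates. The variants had been chemically synthesised at a 3% per-site mutation rate over 69 sites, and gene amplicons before and after competition were read by 100-nucleotide paired-end sequencing. Darwinian fitness relative to wild type rested on changes in genotype frequencies. Genotypes required ≥ 100 starting reads, and estimates < 0.5 were set to 0.5.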

Question: With GUUGCGUUGGCGUAAUGGUAACGCGUCUCCCUCCUAAGGAGCAGACUGCAGGUUCGAGUCCCGUACGGAACG [C4G A42C G50A] as the variant, how does the yeast fitness read?
Answer: The yeast fitness was no more than 0.5.

Question: With GUUGCGUUGGCGUAAUGGUAACGCGUCUCCCUCCUAAGGAGGAGUCUGCGGGUUCGAGUCCCGUAUGGAACG [C4G A42G A45U C66U] as the variant, how does the yeast fitness read?
Answer: Its yeast fitness is 0.659.

Question: Which yeast fitness does the source give for GUUGCGUUGGCGUAAUGGUAACGCGUCUCCCUCCUAAGGAGACGACUGCGGGUUCGAGUCCCGUACGGAACG [C4G A43C] here?
Answer: Its yeast fitness is 0.853.

Question: Which yeast fitness does the source give for GUUGCGUUGGCGUAAUGGUAACGCGUCUCCCUCCUAAGGAGACGACUGCGGGUUAGCGUCCCGUACGGAACG [C4G A43C C55A A57C] here?
Answer: The yeast fitness was no more than 0.5.

Question: For GUUGCGUUGGCGUAAUGGUAACGCGUCUCCCUCCUAAGGAGACGACUGCGGGUUCGAGUCCAGUACGGAACG [C4G A43C C62A], which yeast fitness is on record?
Answer: The yeast fitness was no more than 0.5.

Question: With GUUGCGUUGGCGUAAUGGUAACGCGUCUCCCUCCUAAGGAGAUCACUGCGGGUUCGAGUCCCGUACGGAACG [C4G A43U G44C] as the variant, how does the yeast fitness read?
Answer: The yeast fitness was 0.531.

Question: With GUUGCGUUGGCGUAAUGGUAACGCGUCUCCCUCCUAAGGAGAAGGCUGCGGGUUCGUGUCCCGUAUGGAACG [C4G A45G A57U C66U] as the variant, how does the yeast fitness read?
Answer: The yeast fitness was 0.512.

Question: For GUUGCGUUGGCGUAAUGGUAACGCGUCUCCCUCCUAAGGAGAAGGCUGCGGGUUCGAGUCCCGUACGCAACG [C4G A45G G68C], which yeast fitness is on record?
Answer: Its yeast fitness is 0.567.

Question: With GUUGCGUUGGCGUAAUGGUAACGCGUCUCCCUCCUAAGGAGAAGGCUGCGGGUACGAGUCCCGUACGGAACG [C4G A45G U54A] as the variant, how does the yeast fitness read?
Answer: Its yeast fitness is no more than 0.5.

Question: With GUUGCGUUGGCGUAAUGGUAACGCGUCUCCCUCCUAAGGAGAAGUCUGCGGGUUCGAGUCCCGUACGGAACG [C4G A45U] as the variant, how does the yeast fitness read?
Answer: The yeast fitness was 0.91.

Question: Which yeast fitness does the source give for GUUGCGUUGGCGUAAUGGUAACGCGUCUCCCUCCUAAGGAGAAGACUGCGGGUUCGCGUCCCGUACGGAACG [C4G A57C] here?
Answer: The yeast fitness was 0.57.

Question: Which yeast fitness does the source give for GUUGCGUUGGCGUAAUGGUAACGCGUCUCCCUCCUAAGGAGAAGACUGCGGGUUCGAGUCCCGUUCGUAACG [C4G A65U G68U] here?
Answer: Its yeast fitness is 1.11.

Question: For GUUGAGUUGGCGUAAUGGUAACGCGUCUCCCUCCUAAGGAGAAGACUGCGGGUUCGAGUCCCGUACGGAACG [C4G C5A], which yeast fitness is on record?
Answer: Its yeast fitness is 0.765.

Question: Which yeast fitness does the source give for GUUGAGUUGGCGUAAUGGUAUCGCGUCUCCCUCGUAAGGAGAAGACUGCGGGUUCGAGUCCCGUACGGAACG [C4G C5A A21U C34G] here?
Answer: Its yeast fitness is no more than 0.5.

Question: With GUUGAGUUGGCGUAAUGGUAACGCGUAUCCCUCCUAAGGAGAAGACUGCGGGUUCGAGUCACGUACGGAACG [C4G C5A C27A C61A] as the variant, how does the yeast fitness read?
Answer: The yeast fitness was no more than 0.5.

Question: For GUUGAGUUGGCGUAAAAGUAACGCGUCUCCCUCCUAAGGAGAAGACUGCAGGUUCGAGUCCCGUACGGAACG [C4G C5A U16A G17A G50A], which yeast fitness is on record?
Answer: Its yeast fitness is no more than 0.5.

Question: Which yeast fitness does the source give for GUUGAGUUGGCGUAAUGGAAACGGGUCUGCCUCCUAAGGAGAAGACUGCGGGUUCGAGUCCCGUAUGGAACG [C4G C5A U19A C24G C29G C66U] here?
Answer: The yeast fitness was no more than 0.5.

Question: For GUUGAGUUGGCGUAAUGGUAACGCGUCGCCCUCCUAAGGAGAAGACUGCGGGUUCGAGUCCCGUACGGAACG [C4G C5A U28G], which yeast fitness is on record?
Answer: Its yeast fitness is no more than 0.5.

Question: For GUUGGGUUGGAGUAAUGGUAACGCGUCUCCCUCCUAAAGAGAAGACUGCGGGUUCGAGUCCCGUACGGAACG [C4G C5G C11A G38A], which yeast fitness is on record?
Answer: Its yeast fitness is no more than 0.5.

Question: Which yeast fitness does the source give for GUUGGGUUGGCGUAAUGGUAACGCGUCUGCCUCCUAAGGAGAAGACUGCGGGUUCGAGUCCCGUACGGAACG [C4G C5G C29G] here?
Answer: Its yeast fitness is no more than 0.5.

Question: With GUUGGGUUGGCGUAAUGGUAACGCGUCUCCAUCCCAAGGAGAAGAAUGCGGGUUCGAGUCCCGUACAGAACG [C4G C5G C31A U35C C46A G67A] as the variant, how does the yeast fitness read?
Answer: The yeast fitness was no more than 0.5.

Question: For GUUGGGUCGGCGUAAUGGUAACCCGUCUUCCUCCUAAGGAGAAGUCUGCGGGUUCGAGUUCUGUACGGACCG [C4G C5G U8C G23C C29U A45U C60U C62U A70C], which yeast fitness is on record?
Answer: The yeast fitness was no more than 0.5.

Question: With GUUGUGUUGGCGUAAUGGUAACGCGUCUCCCUCCUAUGGAGAAGACUGCGGGUUCGAGUCCCGUACGGAACG [C4G C5U A37U] as the variant, how does the yeast fitness read?
Answer: Its yeast fitness is no more than 0.5.

Question: Which yeast fitness does the source give for GUUGUGUUGGCGUAAUGGUAACGCGUCUCCCUCCUAAGGAGAGGACUGCGGGUUCGAGUCCCGUACGGAACG [C4G C5U A43G] here?
Answer: Its yeast fitness is no more than 0.5.

Question: Which yeast fitness does the source give for GUUGUGUUGGCGUAAUGGUAACGCGUCUCUCUCCUAAGAAGAAGACUGCGGGUUCGAGUCCCGUACGGAACG [C4G C5U C30U G39A] here?
Answer: Its yeast fitness is no more than 0.5.

Question: With GUUGUGUAGGCAUAAUGGUAACGCGUCUCCCUCCUAAGGAGAAGACUACGGGUUCGAGUCCCGUACGGAACG [C4G C5U U8A G12A G48A] as the variant, how does the yeast fitness read?
Answer: The yeast fitness was no more than 0.5.

Question: With GUUGUGUUGGCGAAAUGGUAACGCGUCUCCCUCCUAAGGCGAAGACUGCGGGUUCGAAUCCCGUACGCAACG [C4G C5U U13A A40C G58A G68C] as the variant, how does the yeast fitness read?
Answer: The yeast fitness was no more than 0.5.

Question: With GUUGCGUUGGAGUUAUGGUAAAGGGUCUCCCUCCUAAGGAGAAGACUGCGGGUUCGAGUCCCGUACGGAACG [C4G C11A A14U C22A C24G] as the variant, how does the yeast fitness read?
Answer: Its yeast fitness is no more than 0.5.

Question: With GUUGCGUUGGAGUAAUGGUAACGCGUCUCCUUCCUAAGGCGAAGACUGCGGGUUCGAGUCCCGUACGGAACG [C4G C11A C31U A40C] as the variant, how does the yeast fitness read?
Answer: The yeast fitness was no more than 0.5.

Question: With GUUGCGUUGGAGUAAUAGUGACGCGUUUCCCUCCUAAGGAGAUGACUGGGGGUUCGAGUCCCGUACGGAACG [C4G C11A G17A A20G C27U A43U C49G] as the variant, how does the yeast fitness read?
Answer: Its yeast fitness is no more than 0.5.

Question: With GUUGCGUUGGAGUAAUAGUGACGCGUUUCCCUCCUAAGGAGAUGACUGGGGGUUCGAGUUCCGUACGAAACG [C4G C11A G17A A20G C27U A43U C49G C60U G68A] as the variant, how does the yeast fitness read?
Answer: The yeast fitness was no more than 0.5.

Question: With GUUGCGUUGGAGUAAUGGUAACGCGUCUCCCGCCUGAGGAGAAGACUGCGGGUUCGAGUCCCGUACGGAACG [C4G C11A U32G A36G] as the variant, how does the yeast fitness read?
Answer: Its yeast fitness is no more than 0.5.

Question: With GUUGCGUUGGGGUAAUGGUAACGCGUGUCCCUCCUAAGGAGAAGACUGCGGGUUCGGGGCCCGUACGGAACG [C4G C11G C27G A57G U59G] as the variant, how does the yeast fitness read?
Answer: The yeast fitness was no more than 0.5.

Question: With GUUGCGUUGGGGUAAUGGUAACGCGUCUCCGUCCUAAGGAGAAGACUACGGGUUAGAGUCCAGUACGGAACG [C4G C11G C31G G48A C55A C62A] as the variant, how does the yeast fitness read?
Answer: The yeast fitness was no more than 0.5.

Question: With GUUGCGUUGGGGUAAUGGUAACGCGUCUCCCUGCUAAGGAGAAGACAGCGGGUUCGAGUCCCGUACGGAACG [C4G C11G C33G U47A] as the variant, how does the yeast fitness read?
Answer: Its yeast fitness is no more than 0.5.

Question: Which yeast fitness does the source give for GUUGCGUUGGGGUAAUGGUAACGCGUCUCCCUCCUAAGGAGAAGACUGCGGGUUUGAGUCCCGUACGGAACG [C4G C11G C55U] here?
Answer: The yeast fitness was no more than 0.5.

Question: Which yeast fitness does the source give for GUUGCGUUGGGGUAAUGGUAACGCGUCUCCCUCCUAAGGAGAAGACUGCGGGUUUGAGUCACGUACAGAACG [C4G C11G C55U C61A G67A] here?
Answer: The yeast fitness was no more than 0.5.

Reference: the RNAGym collection of RNA variant scans (doi:10.1126/science.aae0568)
